Measurements published in ChEMBL document CHEMBL4130528, “Serotonin Analogues as Inhibitors of Breast Cancer Cell Growth” (ACS Med Chem Lett, 2017).
Activity calls are given as the source filed them. The calls are words filed in the database; no cut-off is given here.

How the values were obtained:
MDA-MB-231 [1] = assay: Cytotoxicity against human MDA-MB-231 cells assessed as reduction in cell viability by cell titer 96 aqueous one solution based assay; assay type: functional
Method in brief: (§1)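 MDA-MB-231 and MCF-7 breast cancer cells were treated with increasing concentrations of compound. Viability was read by MTS assay, and IC50 values were derived from the concentration–response data.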

MCF7 [2] = assay: Cytotoxicity against human MCF7 cells assessed as reduction in cell viability by cell titer 96 aqueous one solution based assay; assay type: functional; method in brief: as §1
MDA-MB-231 [3] = assay: Effect on total S6 level in human MDA-MB-231 cells at 20 uM after 12 hrs by RPPA analysis; assay type: cell-based; details: mda-mb-231, 12 h
MDA-MB-157 [4] = assay: Cytotoxicity against human MDA-MB-157 cells assessed as reduction in cell viability up to 10 uM after 24 to 72 hrs by cell titer 96 aqueous one solution based assay; assay type: functional
Method in brief: (§2)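 Triple-negative breast cancer cells were incubated with compound for 24, 48 or 72 h. Viability was then measured by MTS assay across a concentration series.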

MDA-MB-231 [5] = assay: Inhibition of PI3K/AKT in human MDA-MB-231 cells assessed as reduction in mTOR phosphorylation at Ser2448 at 20 uM after 12 hrs by RPPA analysis; assay type: cell-based
MDA-MB-157 [6] = assay: Induction of apoptosis in human MDA-MB-157 cells assessed as increase in caspase 3/7 activity up to 10 uM by Caspase-Glo 3/7 luciferase-based assay; assay type: functional, cell-based
Method in brief: (§3)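 Cells were treated with a range of compound concentrations. Apoptosis was read as caspase-3/7 activity using a luciferase-based luminescent assay.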

MDA-MB-157 [7] = assay: Cytotoxicity against human MDA-MB-157 cells assessed as reduction in cell viability up to 10 uM in presence of bovine serum albumin by cell titer 96 aqueous one solution based assay; assay type: functional
Method in brief: (§4)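 Viability was measured by MTS after treating triple-negative breast cancer cells in serum-free medium, either alone or with BSA added to the serum-free medium, across a concentration series.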

[8] = molecular target: T1, Acetyl-CoA carboxylase (Homo sapiens) (UniProt Q13085+O00763); assay: Increase in ACC phosphorylation at Ser79 in human MDA-MB-231 cells at 20 uM after 12 hrs by RPPA analysis; assay type: cell-based
MDA-MB-231 [9] = assay: Inhibition of mTORC1 signaling in human MDA-MB-231 cells assessed as reduction in S6 phosphorylation at Ser236 at 20 uM after 12 hrs by RPPA analysis; assay type: cell-based
MDA-MB-231 [10] = assay: Cytotoxicity against human MDA-MB-231 cells assessed as reduction in cell viability up to 10 uM in serum-free medium by cell titer 96 aqueous one solution based assay; assay type: functional; method in brief: as §4
MDA-MB-157 [11] = assay: Induction of apoptosis in human MDA-MB-157 cells assessed as increase in cleaved PARP level up to 10 uM by Western blot analysis; assay type: functional, cell-based
Method in brief: (§5)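 Cells were treated with a range of compound concentrations. Apoptosis was assessed by Western blot detection of cleaved poly-ADP ribose polymerase (PARP).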

MDA-MB-231 [12] = assay: Inhibition of mTORC1 signaling in human MDA-MB-231 cells assessed as reduction in S6 phosphorylation at Ser235 at 20 uM after 12 hrs by RPPA analysis; assay type: cell-based
MDA-MB-231 [13] = assay: Cytotoxicity against human MDA-MB-231 cells assessed as reduction in cell viability up to 10 uM in presence of bovine serum albumin by cell titer 96 aqueous one solution based assay; assay type: functional; method in brief: as §4
MDA-MB-157 [14] = assay: Inhibition of mTORC1 signaling in human MDA-MB-157 cells assessed as reduction in […] at 10 uM by Western blot analysis; assay type: cell-based
[15] = molecular target: T2, AMP-activated protein kinase, AMPK (Homo sapiens) (UniProt P54646+O43741+P54619+Q9UGJ0+Q9Y478+Q13131+Q9UGI9); assay: Increase in AMPK phosphorylation at T172 in human MDA-MB-231 cells at 20 uM after 12 hrs by RPPA analysis; assay type: cell-based
MDA-MB-231 [16] = assay: Induction of apoptosis in human MDA-MB-231 cells assessed as increase in caspase 3/7 activity by Caspase-Glo 3/7 luciferase-based assay; assay type: functional, cell-based; method in brief: as §3
MDA-MB-231 [17] = assay: Cytotoxicity against human MDA-MB-231 cells assessed as reduction in cell viability up to 10 uM after 24 to 72 hrs by cell titer 96 aqueous one solution based assay; assay type: functional; method in brief: as §2
MDA-MB-231 [18] = assay: Inhibition of mTORC1 signaling in human MDA-MB-231 cells assessed as reduction in […] at 10 uM by Western blot analysis; assay type: cell-based
MDA-MB-231 [19] = assay: Effect on total p70S6K level in human MDA-MB-231 cells at 20 uM after 12 hrs by RPPA analysis; assay type: cell-based; details: mda-mb-231, 12 h
MDA-MB-231 [20] = assay: Inhibition of PI3K/AKT in human MDA-MB-231 cells assessed as reduction in mTOR phosphorylation at Ser2448 up to 10 uM by Western blot analysis; assay type: cell-based
MDA-MB-231 [21] = assay: Inhibition of mTORC1 signaling in human MDA-MB-231 cells assessed as reduction in p70S6K phosphorylation at Thr389 at 20 uM after 12 hrs by RPPA analysis; assay type: cell-based
MDA-MB-157 [22] = assay: Inhibition of PI3K/AKT in human MDA-MB-157 cells assessed as reduction in mTOR phosphorylation at Ser2448 up to 10 uM by Western blot analysis; assay type: cell-based
MCF7 [23] = assay: Inhibition of PI3K/AKT in human MCF7 cells assessed as reduction in mTOR phosphorylation at Ser2448 at 20 uM after 12 hrs by RPPA analysis; assay type: cell-based
MDA-MB-231 [24] = assay: Inhibition of mTORC1 signaling in human MDA-MB-231 cells assessed as reduction in S6 phosphorylation at Ser244 at 20 uM after 12 hrs by RPPA analysis; assay type: cell-based
MDA-MB-157 [25] = assay: Cytotoxicity against human MDA-MB-157 cells assessed as reduction in cell viability up to 10 uM in serum-free medium by cell titer 96 aqueous one solution based assay; assay type: functional; method in brief: as §4
MDA-MB-231 [26] = assay: Induction of apoptosis in human MDA-MB-231 cells assessed as increase in cleaved PARP level up to 10 uM by Western blot analysis; assay type: functional, cell-based; method in brief: as §5
MDA-MB-231 [27] = assay: Inhibition of mTORC1 signaling in human MDA-MB-231 cells assessed as reduction in S6 phosphorylation at Ser240 at 20 uM after 12 hrs by RPPA analysis; assay type: cell-based
[28] = molecular target: T2, AMP-activated protein kinase, AMPK (Homo sapiens); assay: Increase in AMPK phosphorylation at T172 in human MCF7 cells at 20 uM after 12 hrs by RPPA analysis; assay type: cell-based
[29] = molecular target: T1, Acetyl-CoA carboxylase (Homo sapiens); assay: Increase in ACC phosphorylation at Ser79 in human MCF7 cells at 20 uM after 12 hrs by RPPA analysis; assay type: cell-based

`NCCc1c[nH]c2ccc(OCCCCCCCCCBr)cc12` showed an IC50 (MDA-MB-231 [1]) of 10 µM and an IC50 (MCF7 [2]) of 17 µM.
`NCCc1c[nH]c2ccccc12` [TRYPTAMINE] gave an IC50 (MDA-MB-231 [1]) of over 50 µM and an IC50 (MCF7 [2]) of over 50 µM.
With `CCCCCCCCCCCOc1ccc2[nH]cc(CCN)c2c1` the IC50 (MDA-MB-231 [1]) was 4.4 µM and the IC50 (MCF7 [2]) was 6.1 µM.
In the case of `CCCCCCCCCCCCCCCCOc1ccc2[nH]cc(CCN)c2c1`, the IC50 (MDA-MB-231 [1]) is reported as 7.5 µM and the IC50 (MCF7 [2]) is reported as 13 µM.
`CCCCCCCCCCCCCCOc1ccc2[nH]cc(CCN)c2c1` showed an IC50 (MDA-MB-231 [1]) of 4.8 µM and an IC50 (MCF7 [2]) of 8.4 µM.
`CCCCCCCCCOc1cccc2[nH]cc(CCN)c12.Cl` was tested, and the Activity (MDA-MB-231 [3]) was “Non-Toxic”, the Activity (MDA-MB-157 [4]) was “Active” and the inhibition (MDA-MB-231 [5]) was “inactive”. For the same compound, the Activity (MDA-MB-157 [6]) was “Active”, the Activity (MDA-MB-157 [7]) was “Active” and the Activity [8] was “Active”. For the same compound, the inhibition (MDA-MB-231 [9]) was “Active”, the Activity (MDA-MB-231 [10]) was “Active” and the IC50 (MDA-MB-231 [1]) was 4.2 µM. For the same compound, the Activity (MDA-MB-157 [11]) was “Active”, the inhibition (MDA-MB-231 [12]) was “Active” and the Activity (MDA-MB-231 [13]) was “inactive”. For the same compound, the inhibition (MDA-MB-157 [14]) was “Active”, the Activity [15] was “Active” and the Activity (MDA-MB-231 [16]) was “Dose-dependent effect”. The Activity (MDA-MB-231 [17]) was “Active”, the inhibition (MDA-MB-231 [18]) was “Active” and the Activity (MDA-MB-231 [19]) was “Non-Toxic”. The inhibition (MDA-MB-231 [20]) was “inactive”, the inhibition (MDA-MB-231 [21]) was “Active” and the inhibition (MDA-MB-157 [22]) was “inactive”. For the same compound, the inhibition (MCF7 [23]) was “inactive”, the inhibition (MDA-MB-231 [24]) was “Active” and the Activity (MDA-MB-157 [25]) was “Active”. The Activity (MDA-MB-231 [26]) was “Active”, the IC50 (MCF7 [2]) was 4.9 µM and the inhibition (MDA-MB-231 [27]) was “Active”. For the same compound, the Activity [28] was “Active” and the Activity [29] was “Active”.
With `CCCCCCCCCOc1ccc2[nH]cc(CCN)c2c1` the IC50 (MDA-MB-231 [1]) was 4.7 µM and the IC50 (MCF7 [2]) was 8.8 µM.
Work on `CCCCOc1ccc2[nH]cc(CCN)c2c1` yielded an IC50 (MDA-MB-231 [1]) of 48 µM and an IC50 (MCF7 [2]) of 45 µM.
`CCCCC(CC)COc1ccc2[nH]cc(CCN)c2c1` (stereo not given) gave an IC50 (MDA-MB-231 [1]) of 8.2 µM and an IC50 (MCF7 [2]) of 15 µM.
